For experiment [1], the system named is Hepatitis C virus. The experiment is described as follows: Antiviral activity against HCV replication. The format is functional, organism-based, Hepacivirus hominis.
Experiment [2] concerns Huh-7. The experiment is described as follows: Cytotoxicity against Huh7 cells by MTS assay. The format is functional. As to conditions: Homo sapiens. Summed up:
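Cells exposed to compound for 96 h; viability read by MTS tetrazolium reduction (non-radioactive cell proliferation kit); CC50 taken as the 50% cytotoxic concentration.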
(Formazan colour is commonly taken as a measure of viable cells.)

Broadly, the EC90 is the concentration at which the effect reaches the 90% level. A higher EC90 goes with weaker potency. The CC50 is the concentration at which the toxic effect on the cells reaches its halfway point. Read a low CC50 as greater toxicity to the cells. Consider `C[C@@]1(O)[C@H](O)[C@@H](CO)O[C@H]1n1cnc2c(=O)[nH]c(N)nc21` [2'-B-METHYL-GUANOSINE], for which the EC90 in experiment [1] came to 10.8 µM. In experiment [2], this compound came in with a CC50 of more than 100 µM.
In the same order, the values of `C[C@@]1(O)[C@H](O)[C@@H](CO)O[C@H]1n1cnc2c(N)ncnc21` are 1.4 µM and 15 µM.
In experiment [1], `C[C@@]1(F)[C@H](O)[C@@H](CO)O[C@H]1n1cnc2c(Cl)nc(N)nc21` returned an EC90 of 62.4 µM. This compound came in with a CC50 in experiment [2] of more than 100 µM.
For `C[C@@]1(F)[C@H](O)[C@@H](CO)O[C@H]1n1cnc2c(O)nc(N)nc21`, in that order: 56 µM and more than 100 µM.
For `C[C@@]1(F)[C@H](O)[C@@H](CO)O[C@H]1n1cnc2c(N)ncnc21`, in that order: more than 100 µM and more than 100 µM.
For `C[C@@]1(F)[C@H](O)[C@@H](CO)O[C@H]1n1cnc2c(Cl)ncnc21`, in that order: 88.2 µM and 27.1 µM.

The record behind these values is ChEMBL document CHEMBL1139016, “Synthesis and antiviral activity of 2'-deoxy-2'-fluoro-2'-C-methyl purine nucleosides as inhibitors of hepatitis C virus RNA replication” (Bioorg Med Chem Lett, 2006).
